Sampled rows, rich in hits. Any-hit rate of the full collection: about 4.7%.
AHR act: AHR activators, primary screen, cell-based, luminescence, luciferase reporter, human. 320,000 tested, 2.5% active. AID 2796, 2010. Aryl hydrocarbon receptor (Homo sapiens), P35869. activation, % at 5 µM. AHR-responsive luciferase reporter cells; in the data active = activation above about 47%;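 also: 0% = vehicle wells and 100% = reference agonist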
Target sequence (P35869 whole entry, looked up): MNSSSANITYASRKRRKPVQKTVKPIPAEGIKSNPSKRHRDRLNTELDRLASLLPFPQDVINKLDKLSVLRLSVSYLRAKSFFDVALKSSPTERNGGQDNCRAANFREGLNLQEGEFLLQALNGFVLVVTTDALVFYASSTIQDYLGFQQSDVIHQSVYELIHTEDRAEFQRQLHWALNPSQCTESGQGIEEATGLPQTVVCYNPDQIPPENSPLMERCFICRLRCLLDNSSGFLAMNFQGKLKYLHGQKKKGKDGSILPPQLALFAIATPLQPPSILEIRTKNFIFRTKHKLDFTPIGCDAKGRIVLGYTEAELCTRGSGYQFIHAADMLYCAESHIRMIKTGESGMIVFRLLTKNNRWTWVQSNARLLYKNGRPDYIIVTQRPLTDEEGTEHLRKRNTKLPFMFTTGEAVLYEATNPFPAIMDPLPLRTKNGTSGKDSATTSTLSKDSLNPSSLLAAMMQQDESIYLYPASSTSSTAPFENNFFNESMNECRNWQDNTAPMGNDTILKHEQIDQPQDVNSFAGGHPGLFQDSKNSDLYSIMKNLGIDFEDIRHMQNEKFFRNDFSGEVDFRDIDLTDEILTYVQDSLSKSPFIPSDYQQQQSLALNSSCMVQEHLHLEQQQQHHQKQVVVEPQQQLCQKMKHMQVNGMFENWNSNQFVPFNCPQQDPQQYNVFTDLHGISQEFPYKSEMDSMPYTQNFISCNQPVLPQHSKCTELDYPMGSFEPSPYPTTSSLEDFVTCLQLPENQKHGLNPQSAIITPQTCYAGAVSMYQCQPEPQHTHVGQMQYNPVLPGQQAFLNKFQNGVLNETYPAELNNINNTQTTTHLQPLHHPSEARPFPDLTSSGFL
FXN GAA850 act: FXN promoter activators, primary screen, cell-based, luciferase luminescence, HEK293 lucGAA850; HEK293 lucGAA850 FXN promoter luciferase reporter, 24 h; percent of 10 µM SAHA response; activation, % at 6 µM; 360,000 tested, 0.56% active;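 active = activation above the average of all compounds screened plus 3 SD, cutoff fixed separately per campaign, cut at about 7.5% in these data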;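 also: 0% = DMSO wells and 100% = 10 µM SAHA wells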
MC4R antagonist: MC4R antagonists of cAMP signaling, primary screen, cell-based, TR-FRET, antagonist arm of biased-ligand search. MC4R-expressing cells, MTII-stimulated cAMP, LANCE TR-FRET. inhibition, % at 6.5 µM. 360,000 tested, 0.48% active. AID 540295, 2011;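 active = inhibition above its plate's cutoff, the mean of tested wells on that plate plus 3 SD, cut at about 29% in these data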;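 also: 0% = Melanotan II alone and 100% = Melanotan II plus saturating MCL0020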
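material = U2OS cells stably expressing human melanocortin 4 receptor (MC4R) | also added = Melanotan II challenge | dosing = single nominal compound dose of 6.5 µM | detection = TR-FRET with Eu-cAMP and labeled anti-cAMP, 671 nm | replication = singlicate | timing = compound 30 min, challenge 1 h, detection 1 h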
HTR2A ag: mouse Htr2a agonists via beta-arrestin recruitment, primary screen, cell-based, luminescence; 5-hydroxytryptamine receptor 2A (Mus musculus), P35363; CHO-K1 mHTR2A beta-arrestin complementation; percent of 30 µM serotonin response; activation, % at 7.6 µM; 360,000 tested, 0.66% active; AID 624169, 2012;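 active = activation above a run cutoff, the mean activation of all tested compounds plus 3 SD, cut at about 14% in these data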;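 also: 0% = plate median of compound wells and 100% = 30 µM serotonin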
MC4R barr agon: MC4R agonists recruiting beta-arrestin, primary screen, cell-based, luminescence, agonist arm of biased-ligand search; U2OS MC4R beta-arrestin complementation; percent of melanotan II response, DMSO zero; activation, % at 8.9 µM; 360,000 tested, 0.98% active; Melanocortin receptor 4 (Homo sapiens), P32245; AID 540308, 2011;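 active = activation above a per-plate cutoff, the mean activation of sample wells on that plate plus 3 SD, cut at about 8% in these data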
Starred values were filed as active, the others as inactive; . = no result shown.

SMILES | AHR act | FXN GAA850 act | MC4R antagonist | HTR2A ag | MC4R barr agon
COc1ccc(C(=O)Nc2ccc3[nH]ccc3c2)cc1 | -7.2 | 0.9 | -8.5 | 2.0 | 1.4
O=C1C(Cl)=C(Nc2ccccc2)C(=O)c2ccccc21 | 9.0 | -11.2 | -19.8 | -2.2 | 0.8
Cn1cc(Cl)c(C(=O)N/N=C/c2ccc3c4c(cccc24)CC3)n1 | 28.6 | 8.0* | 0.6 | -9.4 | -0.9
Cc1c(C(=O)N/N=C/c2ccncc2)nnn1-c1nonc1N | . | -0.1 | 6.3 | 3.7 | -0.3
CCN(CC(=O)Nc1c(F)cccc1F)C(=O)CCCN1C(=O)c2cccc3cccc(c23)C1=O | . | -0.5 | 4.8 | 4.4 | -0.7
Cc1cc(Cl)nc(SCC(=O)c2ccccc2)n1 | 61.3* | 3.3 | 19.6 | 5.3 | -0.5
CN(C)c1ccc(-c2nc3ccccn3c2/N=C/c2ccc(Br)cc2)cc1 | 47.1* | 2.4 | -20.4 | 0.3 | -2.4
COc1ccc([C@H]2CC(=O)C=C(c3cccc(NC(C)=O)c3)C2)cc1 | 9.2 | 2.4 | -1.4 | 6.6 | -2.2
CC(C)(C)OC(=O)C[C@H]1C/C=C\C[C@@H](CC(=O)NCCO)C(=O)N[C@H](Cc2ccccc2)COC1=O | -0.7 | -0.2 | 3.5 | -0.8 | -0.5
CCOc1ccc(Cl)cc1-c1cc(C(=O)NCc2cccc(C(F)(F)F)c2)[nH]n1 | . | 0.9 | 1.8 | -5.5 | 2.0
O=C1CCC(c2ccccc2)=NN1 | -0.8 | 0.8 | 6.9 | 4.0 | 0.7
COC(=O)Oc1nsnc1N1CCOCC1 | 0.8 | -0.9 | 0.2 | -1.1 | -0.7
COc1ccc(N(CC(O)Cn2c3ccccc3c3ccccc32)S(=O)(=O)c2ccccc2)cc1 (centres undefined) | 54.7* | 3.3 | -1.1 | 4.0 | 2.9
Cc1ccc(NC(=O)C(C)N2C(=O)c3ccccc3C2=O)cc1S(=O)(=O)N1CCOCC1 (centres undefined) | . | -0.4 | -6.6 | 3.3 | -1.2
O=C(c1ccccc1Cl)c1c(O)c2ccccc2oc1=O | 54.9* | -0.3 | 6.4 | 3.4 | 0.1
O=C(Nc1ccc(N2CCOCC2)cc1N1CCOCC1)c1ccc(F)cc1 | -0.6 | 2.6 | 2.6 | 5.1 | 0.0
NC(=O)c1cc2ccccc2o/c1=N/NC(=O)c1ccccc1 | 50.8* | -0.6 | -15.9 | 0.7 | -1.5
O=C(Nc1ccc2nc(-c3cccnc3)[nH]c2c1)c1ccco1 | -2.2 | -1.7 | 3.0 | -1.2 | 0.6
Cn1cnnc1SCC(=O)c1c[nH]c2ccccc12 | 66.8* | -0.9 | 4.9 | 2.0 | -0.5
Cc1c(Cl)cccc1NC(=O)Cn1nnc(C(=O)NCc2cccs2)c1N | -0.1 | -1.6 | -9.1 | -0.1 | 5.5
COc1ccc(CN2CCN(S(=O)(=O)c3ccccc3)CC2)c(OC)c1 | 51.5* | -3.8 | -3.7 | -3.0 | -0.2
CC(=O)Nc1ccc(S(=O)(=O)c2cc(O)ccc2O)cc1 | . | 3.1 | 1.6 | 2.5 | -1.1
COc1cc(/C=C2/NC(=O)NC2=O)cc(Br)c1OCc1ccccc1 | 58.7* | 2.8 | -5.9 | -1.6 | 2.4
O=C(Nc1ncc2c(n1)-c1ccccc1CC2)c1ccc(F)cc1 | 64.6* | -3.5 | -0.2 | -3.3 | -1.0
Cc1ccc(-c2cc(C(=O)NCC3CCCO3)no2)cc1 (centres undefined) | -2.0 | 5.1 | 5.7 | -0.8 | -0.6
SMILES | AHR act | FXN GAA850 act | MC4R antagonist | HTR2A ag | MC4R barr agon
O=C(NNC(=O)c1ccccc1OCc1ccccc1)c1ccccc1O | . | -3.3 | 15.0 | 6.2 | 2.7
COc1cccc(C(NC(C)=O)c2nc(-c3cccc(C#N)c3)cs2)c1 (centres undefined) | . | 0.3 | -0.2 | -1.5 | 0.0
CC1(c2nc3ccccc3[nH]2)c2ccccc2C(=O)N1Cc1ccccn1 (centres undefined) | . | . | . | 6.5 | .
Cc1ccc(NC(=O)C(=O)NCCOc2ccc(Cl)cc2)c(C)c1 | -0.5 | -0.4 | -2.1 | 5.7 | 8.8*
O=C(/C=C/c1ccccc1)OCC(=O)c1c[nH]c2ccccc12 | 19.1 | -2.9 | 2.6 | 0.2 | 9.3*
CC(C)(C)c1ccc(C(=O)Cn2nc(C(=O)O)c3ccccc3c2=O)cc1 | 1.3 | 1.0 | 0.9 | 5.2 | 8.7*
Cc1ccc(S(=O)(=O)N2C3CCCCC3O[C@H]2CC(=O)c2cccc3ccccc23)cc1 (some centres undefined) | . | . | . | -0.3 | .
Cc1sc2nc(CSc3nnnn3-c3ccc(Cl)cc3)[nH]c(=O)c2c1C | 50.8* | 0.8 | -3.7 | 3.2 | 2.9
N#C/C(=C\c1ccc(OCCN2CCOCC2)cc1)C(=O)Nc1ccc(S(N)(=O)=O)cc1 | -1.5 | 0.5 | -3.8 | -0.9 | -3.0
CC(=O)c1cccc(NC(=S)Nc2cccc3ccccc23)c1 | 54.5* | -0.7 | 0.5 | -3.0 | -1.9
O=C1CCCCC1C(=O)c1cn(-c2ccc(Cl)c(Cl)c2)nn1 (centres undefined) | 4.5 | -0.3 | 7.7 | -0.9 | 1.1
COc1ccc(-c2csc(NC(=O)C3CC(=O)N(c4ccc5c(c4)OCCO5)C3)n2)cc1 (centres undefined) | 12.3 | -6.7 | 14.5 | -0.4 | 1.7
O/N=C/c1cc(Br)cc(Br)c1OCc1ccccc1 | 63.7* | 0.7 | 1.2 | 6.8 | 1.6
Cc1cc(C)n(-c2nc3ccccc3nc2Nc2ccc3c(c2)OCO3)n1 | 76.1* | 3.5 | 19.0 | -4.8 | 0.2
Cc1cc(NC(=O)CSc2nnc(C3CC3)n2-c2ccccc2)no1 | 48.1* | 2.4 | 0.1 | -4.3 | -1.8
Cc1ccccc1-c1cc(-c2ccccc2O)on1 | 73.3* | 4.9 | -6.8 | 0.8 | 4.3
O=C(CSc1nc2ccccc2[nH]1)NCc1ccc2c(c1)OCO2 | 54.8* | 0.3 | 2.5 | -4.3 | 4.0
O=C(Nc1ccc(Br)cn1)c1ccc(COc2c(F)c(F)cc(F)c2F)o1 | 2.9 | 2.1 | 4.2 | -0.8 | 8.4*
CCCNc1nc(C)nc2c1cnn2CCc1ccccc1 | 67.8* | 3.0 | -1.3 | -1.3 | -1.9
O=C(c1ccccc1)c1cccc(NC(=O)c2ccc(Br)o2)c1 | 7.6 | 2.2 | 3.5 | -5.6 | -1.4
Cc1ccc(/C(=N/Nc2ncnc3ccccc23)C(=O)O)cc1 | 58.5* | 3.6 | 11.2 | 3.3 | 1.2
CC(=O)c1c(C)nc(-c2ccccc2)nc1NC(=O)C(C)C | 15.1 | -0.5 | 7.8 | -0.9 | -1.7
COC(=O)c1sc(NC(=O)CSc2nnnn2-c2cccc(OC)c2)nc1C | 8.7 | -1.2 | 3.5 | 0.0 | 8.7*
COc1ccc(NC2CCCN(C(=O)COc3ccc(C(C)=O)cc3)C2)cc1 (centres undefined) | . | 0.5 | -3.8 | 1.0 | 2.0
O=C(O)c1ccccc1N=Nc1ccc(O)cc1 | -1.5 | -0.5 | -10.3 | 19.4* | -1.8

Screens deposited in PubChem by The Scripps Research Institute Molecular Screening Center.
